# Source: ChEMBL document CHEMBL1212900, “Falcipain inhibitors: optimization studies of the 2-pyrimidinecarbonitrile lead series” (J Med Chem, 2010)
# Assays:
# [1] = Inhibition of Plasmodium falciparum falcipain-3 expressed in Escherichia coli
# In short: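 Refolded recombinant enzyme from E. coli, 2 nM, in 100 mM sodium acetate pH 5.5 with 500 μM CHAPS and 10 mM DTT, DMSO up to 1%. H-D-Val-Leu-Arg-AFC at 150 μM final. Reaction started by enzyme addition; fluorescence monitored 1 h at room temperature. IC50 derived from percent activity plotted against inhibitor concentration.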
# [2] = Inhibition of Plasmodium falciparum falcipain-2 expressed in Escherichia coli
# In short: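 Recombinant E. coli-expressed, refolded enzyme at 0.25 nM in 100 mM sodium acetate pH 5.5, 500 μM CHAPS, 10 mM DTT, DMSO ≤1%. Substrate H-D-Val-Leu-Arg-AFC at 30 μM final. Inhibitor dilutions mixed with substrate, enzyme added last; fluorescence followed 1 h at room temperature. IC50 from percent activity versus concentration.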
# [3] = system: Plasmodium falciparum; experiment: Antiplasmodial activity against Plasmodium falciparum W2 after 48 hrs; assay type: functional, organism-based; settings: W2, 48 h
# In short: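 W2 P. falciparum grown in human erythrocytes, 2% hematocrit, RPMI with 10% human serum or 0.5% AlbuMAX II; sorbitol-synchronized. Serial dilutions from DMSO stocks added at ring stage for 48 h, medium and drug renewed at 24 h. Cells fixed in 1% formaldehyde, stained with YOYO-1, parasitemia counted by flow cytometry; IC50 from percent parasitemia versus untreated controls.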
Structure (SMILES),IC50 [1] [nM],IC50 [2] [nM],IC50 [3] [nM]
CC(C)CN(NC(=O)c1cc2cccc(CN3CCN(C)CC3)c2o1)c1nc(C#N)ncc1Br,61,0.4,48
CC(C)CN(NC(=O)c1ccc(-c2ccc(CN3CCN(C)CC3)cc2)o1)c1nc(C#N)ncc1Br,5,< 0.5,17
CC(C)CN(NC(=O)c1ccc(CN2CCN(C)CC2)o1)c1nc(C#N)ncc1Br,12,0.7,21
CC(C)CN(NC(=O)c1cc2cc(CN3CCN(C)CC3)ccc2o1)c1nc(C#N)ncc1Br,29,< 0.5,30
CC(C)CN(NC(=O)c1cncc(-c2ccc(CN3CCN(C)CC3)cc2)c1)c1nc(C#N)ncc1Br,< 3,< 0.5,1
CC(C)CN(NC(=O)c1ccc(CN2CCN(C)CC2)s1)c1nc(C#N)ncc1Br,12,0.2,10
CC(C)CN(NC(=O)C(C)(C)c1ccc(OCCN2CCOCC2)cc1)c1nc(C#N)ncc1Cl,18,4,806
CC(C)CN(c1nc(C#N)ncc1Br)N(CCCN1CCN(C)CC1)C(=O)Cc1ccccc1,27,6,214
CC(C)CN(c1nc(C#N)ncc1Cl)N(CCCN1CCN(C)CC1)C(=O)Cc1ccccc1,78,11,108
CCCN1CCN(Cc2ccc(CC(=O)NN(CC(C)C)c3nc(C#N)ncc3Br)cc2)CC1,3,0.2,18
CC(C)CN(NC(=O)c1ccc(OCCN2CCOCC2)cc1)c1nc(C#N)ncc1Cl,90,2,870
CC(C)CN(NC(=O)c1ccc(-c2cccc(CN3CCN(C)CC3)c2)nc1)c1nc(C#N)ncc1Br,38,0.2,22
CC(C)CN(NC(=O)C(C)(C)c1ccc(CN2CCN(C)CC2)cc1)c1nc(C#N)ncc1Cl,46,5,253
CCCN1CCN(Cc2ccc(CC(=O)NN(CC(C)C)c3nc(C#N)ncc3Cl)cc2)CC1,6,0.7,41
CC(C)CN(c1nc(C#N)ncc1Br)N(CCCN1CCN(C)CC1)C(=O)c1ccc(F)cc1,105,9,346
CC(C)CN(NC(=O)c1ccc(OCCN2CCOCC2)cc1)c1nc(C#N)ncc1Br,145,3,622
CC(C)CN(NC(=O)Cc1ccc(OCCN2CCOCC2)cc1)c1nc(C#N)ncc1Br,5,0.7,65
CC(C)CN(NC(=O)c1ccc(-c2ccc(CN3CCN(C)CC3)cc2)nc1)c1nc(C#N)ncc1Br,26,< 0.5,16
CC(C)CN(NC(=O)Cc1ccc(CN2CCN(C)CC2)cc1)c1nc(C#N)ncc1Cl,5,0.7,43
CCCN1CCN(c2ccc(C(=O)NN(CC(C)C)c3nc(C#N)ncc3Br)cc2)CC1,32,< 0.5,25
CC(C)CN(NC(=O)Cc1ccc(OCCN2CCOCC2)cc1)c1nc(C#N)ncc1Cl,8,1,403
CC(C)CN(NC(=O)c1cncc(-c2cccc(CN3CCN(C)CC3)c2)c1)c1nc(C#N)ncc1Br,4,< 0.5,2
CC(C)CN(c1nc(C#N)ncc1Br)N(CCCN1CCN(C)CC1)C(=O)c1ccccc1,78,7,166
CC(C)CN(NC(=O)c1ccc(N2CCOCC2)nc1)c1nc(C#N)ncc1Br,53,0.2,1530
CC(C)CN(NC(=O)C(C)(C)c1ccc(OCCN2CCOCC2)cc1)c1nc(C#N)ncc1Br,13,3,802

# The remaining lines, values ahead:
IC50 [1] [nM],IC50 [2] [nM],IC50 [3] [nM],Structure (SMILES)
330,5,1080,CN1CCN(Cc2ccc(C(=O)NN(CC3CC3)c3nc(C#N)ncc3Br)cc2)CC1
135,11,310,CN1CCN(Cc2ccc(C(=O)NN(CC3CCOCC3)c3nc(C#N)ncc3Br)cc2)CC1
99,14,1880,CN1CCN(Cc2ccc(C(=O)NN(CC3CCCO3)c3nc(C#N)ncc3Br)cc2)CC1 (stereo not given)
6,0.5,27,CN1CCN(Cc2ccc(C(=O)NN(c3nc(C#N)ncc3Br)C3CCCCC3)cc2)CC1
158,19,409,CN1CCN(Cc2ccc(C(=O)NN(CC(C)(C)C)c3nc(C#N)ncc3Br)cc2)CC1
2040,187,1610,CCC(CC)N(NC(=O)c1ccc(CN2CCN(C)CC2)cc1)c1nc(C#N)ncc1Br
52,2,272,CCCC(C)CN(NC(=O)c1ccc(CN2CCN(C)CC2)cc1)c1nc(C#N)ncc1Br (stereo not given)
6,0.5,33,CN1CCN(Cc2ccc(C(=O)NN(CC3CCCC3)c3nc(C#N)ncc3Br)cc2)CC1
45,0.9,68,CC1CCC(N(NC(=O)c2ccc(CN3CCN(C)CC3)cc2)c2nc(C#N)ncc2Br)C1 (stereo not given)
16,2,263,CN1CCN(Cc2ccc(C(=O)NN(CC3CCCCC3)c3nc(C#N)ncc3Br)cc2)CC1
180,4,721,CN1CCN(Cc2ccc(C(=O)NN(Cc3ccco3)c3nc(C#N)ncc3Br)cc2)CC1
802,81,1200,CCCC(CCC)CN(NC(=O)c1ccc(CN2CCN(C)CC2)cc1)c1nc(C#N)ncc1Br
656,293,566,CCCCC(CCCC)CN(NC(=O)c1ccc(CN2CCN(C)CC2)cc1)c1nc(C#N)ncc1Br
17,0.9,59,CN1CCN(Cc2ccc(C(=O)NN(c3nc(C#N)ncc3Br)C3CCOCC3)cc2)CC1
88,8,1310,CC(=O)NC1CCC(N(NC(=O)c2ccc(CN3CCN(C)CC3)cc2)c2nc(C#N)ncc2Br)CC1 (stereo not given)
45,4,177,CN1CCN(Cc2ccc(C(=O)NN(CCC3CCCC3)c3nc(C#N)ncc3Br)cc2)CC1
35,0.9,24,CCC(C)CN(NC(=O)c1ccc(CN2CCN(C)CC2)cc1)c1nc(C#N)ncc1Br (stereo not given)
68,4,262,CC(C)CCN(NC(=O)c1ccc(CN2CCN(C)CC2)cc1)c1nc(C#N)ncc1Br

IC50 [1] [nM],IC50 [2] [nM],IC50 [3] [nM],Structure (SMILES)
5,0.8,28,CC(C)CN(NC(=O)Cc1ccc(CN2CCN(C)CC2)cc1)c1nc(C#N)ncc1Br
26,< 0.5,28,CC(=O)N1CCC(N(NC(=O)c2ccc(CN3CCN(C)CC3)cc2)c2nc(C#N)ncc2Br)CC1
39,3,1500,CN1CCN(Cc2ccc(C(=O)NN(CCC(C)(C)C)c3nc(C#N)ncc3Br)cc2)CC1
111,3,438,CN1CCN(Cc2ccc(C(=O)NN(CC3CCC3)c3nc(C#N)ncc3Br)cc2)CC1
17,5,1490,CN1CCN(Cc2ccc(C(=O)NN(CC3(C)CCCCC3)c3nc(C#N)ncc3Br)cc2)CC1
41,2,82,C[C@H]1CCC[C@H]1N(NC(=O)c1ccc(CN2CCN(C)CC2)cc1)c1nc(C#N)ncc1Br (relative stereo)
1370,29,401,CC(C)N(NC(=O)c1ccc(CN2CCN(C)CC2)cc1)c1nc(C#N)ncc1Br
3,0.2,5,C[C@@H]1CCC[C@H]1N(NC(=O)c1ccc(CN2CCN(C)CC2)cc1)c1nc(C#N)ncc1Br
21,3,236,CC(C)CN(NC(=O)C(C)(C)c1ccc(CN2CCN(C)CC2)cc1)c1nc(C#N)ncc1Br
16,0.7,98,CN1CCN(Cc2ccc(C(=O)NN(CC3CC=CC3)c3nc(C#N)ncc3Br)cc2)CC1
173,2,90,CN1CCN(Cc2ccc(C(=O)NN(c3nc(C#N)ncc3Br)C3CCC3)cc2)CC1
110,2,104,CN1CCN(Cc2ccc(C(=O)NN(c3nc(C#N)ncc3Br)C3CCCC3(C)C)cc2)CC1 (stereo not given)
105,23,2180,CN1CCN(Cc2ccc(C(=O)NN(CCc3ccccc3)c3nc(C#N)ncc3Br)cc2)CC1
44,2,194,CCC(CC)CN(NC(=O)c1ccc(CN2CCN(C)CC2)cc1)c1nc(C#N)ncc1Br
11,< 0.5,24,CN1CCN(Cc2ccc(C(=O)NN(c3nc(C#N)ncc3Br)C3CCCC3)cc2)CC1
133,2,333,CN1CCN(Cc2ccc(C(=O)NN(Cc3ccoc3)c3nc(C#N)ncc3Br)cc2)CC1
55,0.4,15,CC(C)CN(NC(=O)c1ccc(CN2CCN(C)CC2)cc1)c1nc(C#N)ncc1Br
